Results from ChEMBL document CHEMBL1132373, “Synthesis, opioid receptor binding, and biological activities of naltrexone-derived pyrido- and pyrimidomorphinans” (J Med Chem, 1999).
pIC50, pKi: −log10 of the molar value.

Legend:
[1] = biological target: Opioid receptors; mu & delta (Rattus norvegicus) (UniProt P33533+P33535); test: Selectivity ratio of binding affinity towards mu to delta receptors of rat brain membranes; type: cell membranes; conditions: Membrane
[2] = species: Cavia porcellus; test: Inhibition of contraction (agonistic activity) of guinea pig ileum(GPI) at 1 uM concentration.; type: functional; conditions: for pIC50: Cavia porcellus, Ileum
Method in brief: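 Guinea pig ileum longitudinal muscle strips, 37 °C oxygenated Krebs, 1 g tension, 0.1 Hz, 0.4 ms pulses, supramaximal voltage.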

[3] = biological target: Delta-type opioid receptor (Mus musculus) (UniProt P32300); test: Antagonist potency against delta opioid receptor in mouse vas deferens (MVD) using DPDPE; type: functional, tissue-based
Method in brief: (§1)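 Vas deferens from male ICR mice (25-40 g) in 37 °C oxygenated magnesium-free Krebs, 0.5 g tension, field-stimulated 0.1 Hz, 2-ms pulses. Compound 1 µM for 30 min, washout 30 min, cumulative DPDPE curve repeated. Ke = [antagonist]/(IC50 ratio - 1); IC50 from 2-4 tissues, n ≥ 3, nonlinear least squares.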

[4] = biological target: Delta-type opioid receptor (Mus musculus) (UniProt P32300); test: (§2) Antagonist potency measured as Ke = [antagonist]/(IC50 ratio-1) against delta opioid receptor from mouse vas deferens (MVD) using DPDPE; type: functional; method in brief: as §1
[5] = biological target: Mu-type opioid receptor (Cavia porcellus) (UniProt P97266); test: Antagonist potency against mu opioid receptor in guinea pig ileum (GPI) using […]; type: functional, tissue-based
Method in brief: (§3)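 Longitudinal muscle-myenteric plexus strips from male Hartley guinea pigs (250-500 g), 37 °C oxygenated Krebs, 1 g tension, 0.1 Hz, 0.4 ms pulses. Preincubated 30 min with 1 µM compound, washed 30 min, cumulative PL-017 curve repeated. Ke = [antagonist]/(IC50 ratio - 1); IC50 from 2-4 tissues.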

[6] = biological target: Mu-type opioid receptor (Cavia porcellus) (UniProt P97266); test: Opioid antagonist potency against […] mu-opioid receptor from guinea pig ileum(GPI).; type: functional, tissue-based; method in brief: as §3
[7] = species: Cavia porcellus; test: Selectivity ratio of binding affinity towards mu of […] preparations; type: tissue-based
[8] = biological target: Kappa-type opioid receptor (Cavia porcellus, UniProt P41144); test: Binding affinity for Opioid receptor kappa 1 was determined by inhibition of binding of [3H]U-69593 (1.2-2.2 nM) to guinea pig brain membranes; set-up: species or system Membrane
Method in brief: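 Guinea pig brain membranes prepared daily, washed twice at 30000g. [3H]U69,593 (2 nM) incubated 2 h at 25 °C in 50 mM Tris-HCl pH 7.4 with 1 µg/mL captopril and protease inhibitors. Nonspecific binding with 1 µM U69,593. 8-10 drug concentrations, twice; Ki = IC50/(1+[L]/Kd).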

[9] = biological target: Mu-type opioid receptor (Rattus norvegicus, UniProt P33535); test: Binding affinity for Opioid receptor mu 1 was determined by inhibition of binding of [3H]DAMGO (1.4-3 nM) to rat brain membranes; type: cell membranes, Membrane
Method in brief: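 Rat brain membranes prepared daily, washed twice at 30000g. Labelled with [3H]DAMGO (1-3 nM), 2 h at 25 °C in 50 mM Tris-HCl pH 7.4 plus protease inhibitor cocktail. Nonspecific binding with 20 µM levallorphan. Test drug at 8-10 concentrations, run twice; Ki from IC50 via Ki = IC50/(1+[L]/Kd).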

[10] = species: Cavia porcellus; test: Selectivity ratio of binding affinity towards kappa of guinea pig brain membrane to delta receptors of rat brain membranes; type: cell membranes
[11] = biological target: Delta-type opioid receptor (Rattus norvegicus, UniProt P33533); test: Binding affinity for Opioid receptor delta 1 was determined by inhibition of binding of [3H]DADLE (1.3-2.0 nM) to rat brain membranes; type: cell membranes, Membrane
Method in brief: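 Rat brain membranes prepared daily (homogenised in ice-cold 10 mM Tris-HCl pH 7.0, centrifuged twice at 30000g). [3H]DADLE (2 nM) incubated 2 h at 25 °C in 50 mM Tris-HCl pH 7.4 with 100 mM choline chloride, 3 mM MnCl2, 100 nM DAMGO blocking mu sites, protease inhibitors. Nonspecific: 20 µM levallorphan. 8-10 drug concentrations, duplicate; Ki = IC50/(1+[L]/Kd).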

[12] = species: Mus musculus; test: Inhibition of contraction (agonistic activity) of mouse vas deferens (MVD) at 1 uM concentration.; type: functional; conditions: for pIC50: Mus musculus
[13] = biological target: Delta-type opioid receptor (Mus musculus, UniProt P32300); test: as §2; type: functional; method in brief: as §1
[14] = biological target: Delta-type opioid receptor (Mus musculus) (UniProt P32300)

Kappa-type opioid receptor, sequence (P41144 whole entry): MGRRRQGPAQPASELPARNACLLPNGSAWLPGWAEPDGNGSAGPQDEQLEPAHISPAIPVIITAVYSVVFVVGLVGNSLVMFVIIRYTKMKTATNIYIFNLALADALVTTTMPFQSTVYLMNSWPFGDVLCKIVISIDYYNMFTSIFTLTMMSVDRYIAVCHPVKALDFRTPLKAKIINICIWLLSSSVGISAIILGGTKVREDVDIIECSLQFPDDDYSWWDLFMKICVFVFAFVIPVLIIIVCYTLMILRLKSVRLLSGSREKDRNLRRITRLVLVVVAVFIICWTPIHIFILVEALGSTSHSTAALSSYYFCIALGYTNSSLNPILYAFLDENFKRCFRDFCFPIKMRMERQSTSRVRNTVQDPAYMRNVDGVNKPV
Opioid receptors; mu & delta (Rattus norvegicus), sequence (P33533 whole entry, looked up): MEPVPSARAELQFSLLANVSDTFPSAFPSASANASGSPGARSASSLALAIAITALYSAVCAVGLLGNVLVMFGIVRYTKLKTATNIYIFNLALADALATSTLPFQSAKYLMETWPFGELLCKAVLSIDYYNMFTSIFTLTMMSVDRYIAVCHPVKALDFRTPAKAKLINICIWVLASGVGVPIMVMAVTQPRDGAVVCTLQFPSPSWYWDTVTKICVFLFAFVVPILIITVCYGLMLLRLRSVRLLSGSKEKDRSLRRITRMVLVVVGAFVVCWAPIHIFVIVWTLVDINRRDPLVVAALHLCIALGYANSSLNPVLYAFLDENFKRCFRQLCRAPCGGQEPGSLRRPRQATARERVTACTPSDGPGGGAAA
Opioid receptors; mu & delta (Rattus norvegicus), sequence (P33535 whole entry, looked up): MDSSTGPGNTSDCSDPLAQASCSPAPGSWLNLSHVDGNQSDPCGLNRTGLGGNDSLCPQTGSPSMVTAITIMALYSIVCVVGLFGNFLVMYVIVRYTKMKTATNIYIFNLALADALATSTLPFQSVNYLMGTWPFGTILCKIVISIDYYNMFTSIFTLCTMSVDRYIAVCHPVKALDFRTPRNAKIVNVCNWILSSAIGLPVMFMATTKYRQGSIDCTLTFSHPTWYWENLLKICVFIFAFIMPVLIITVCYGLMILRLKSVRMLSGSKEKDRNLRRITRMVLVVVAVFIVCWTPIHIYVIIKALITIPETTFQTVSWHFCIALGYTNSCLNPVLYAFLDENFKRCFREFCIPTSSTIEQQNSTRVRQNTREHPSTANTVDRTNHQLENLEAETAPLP
Delta-type opioid receptor (Rattus norvegicus, UniProt P33533), sequence (P33533 whole entry): as the sequence (P33533 whole entry, looked up) above
Mu-type opioid receptor, sequence (P33535 whole entry): as the sequence (P33535 whole entry, looked up) above
Mu-type opioid receptor (Cavia porcellus), sequence (P97266 whole entry): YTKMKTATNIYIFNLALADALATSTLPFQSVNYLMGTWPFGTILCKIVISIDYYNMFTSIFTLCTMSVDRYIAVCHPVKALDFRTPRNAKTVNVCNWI
Delta-type opioid receptor (Mus musculus), sequence (P32300 whole entry): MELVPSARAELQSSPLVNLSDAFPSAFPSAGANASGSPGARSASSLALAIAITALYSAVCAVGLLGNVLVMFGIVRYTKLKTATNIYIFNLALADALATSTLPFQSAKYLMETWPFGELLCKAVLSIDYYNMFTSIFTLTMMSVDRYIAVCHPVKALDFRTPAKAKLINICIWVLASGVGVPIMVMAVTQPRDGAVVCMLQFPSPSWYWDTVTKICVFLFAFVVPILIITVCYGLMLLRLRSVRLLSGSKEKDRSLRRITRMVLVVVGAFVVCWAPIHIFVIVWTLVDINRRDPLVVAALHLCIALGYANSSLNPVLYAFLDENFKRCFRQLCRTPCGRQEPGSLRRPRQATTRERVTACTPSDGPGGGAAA
Delta-type opioid receptor (Mus musculus, UniProt P32300), sequence (P32300 whole entry): as above

SMILES: Oc1ccc2c3c1O[C@H]1c4nc(-c5ccccc5)ncc4C[C@@]4(O)[C@@H](C2)N(CC2CC2)CC[C@]314
- Selectivity ratio [1]: 1.4
- pIC50 [2]: 8.40
- IC50 ratio [3]: 14.3
- Ke [4]: 75 nM
- IC50 ratio [5]: 34.1
- Ke [6]: 30 nM
- Selectivity ratio [7]: 0.4
- pKi [8]: 7.96
- pKi [9]: 7.66
- Selectivity ratio [10]: 0.7
- pKi [11]: 7.80

SMILES: Oc1ccc2c3c1O[C@H]1c4ncc(-c5ccccc5)cc4C[C@@]4(O)[C@@H](C2)N(CC2CC2)CC[C@]314
- Selectivity ratio [1]: 16
- Percent inhibition of contraction at 1 uM [12]: 4.7%
- IC50 ratio [3]: 249
- IC50 ratio [5]: 24.6
- Selectivity ratio [7]: 12
- pKi [8]: 7.75
- pKi [9]: 7.87
- pKi [13]: 8.47
- Selectivity ratio [10]: 20
- pKi [11]: 9.06

SMILES: Oc1ccc2c3c1O[C@H]1c4ncnc(-c5ccccc5)c4C[C@@]4(O)[C@@H](C2)N(CC2CC2)CC[C@]314
- Selectivity ratio [1]: 1.5
- Percent inhibition of contraction at 1 uM [2]: 17%
- Percent inhibition of contraction at 1 uM [12]: 15.4%
- IC50 ratio [3]: 4.3
- Ke [4]: 300 nM
- IC50 ratio [5]: 5.9
- Ke [6]: 204 nM
- Selectivity ratio [7]: 0.7
- pKi [8]: 6.67
- pKi [9]: 6.46
- Selectivity ratio [10]: 0.9
- pKi [11]: 6.64

SMILES: Oc1ccc2c3c1O[C@H]1c4[nH]c5ccccc5c4C[C@@]4(O)[C@@H](C2)N(CC2CC2)CC[C@]314 [NALTRINDOLE]
- Percent inhibition of contraction at 1 uM [2]: 18%
- Percent inhibition of contraction at 1 uM [12]: 16%
- Ke [6]: 43 nM

SMILES: Oc1ccc2c3c1O[C@H]1c4ncccc4C[C@@]4(O)[C@@H](C2)N(CC2CC2)CC[C@]314
- Selectivity ratio [1]: 1.9
- inhibition at 1 µM [2]: 0%
- inhibition at 1 µM [12]: 0%
- IC50 ratio [5]: 7.08
- Selectivity ratio [7]: 4.4
- pKi [8]: 8.06
- pKi [9]: 8.82
- Selectivity ratio [10]: 11
- pKi [11]: 9.11
- Ke [14]: 37 nM

SMILES: Cc1ncc2c(n1)[C@@H]1Oc3c(O)ccc4c3[C@@]13CCN(CC1CC1)[C@H](C4)[C@]3(O)C2
- Selectivity ratio [1]: 0.3
- pIC50 [12]: 8.52
- IC50 ratio [3]: 7.6
- Ke [4]: 150 nM
- pKi [8]: 7.60
- pKi [9]: 8.22
- Selectivity ratio [10]: 1.1
- pKi [11]: 7.64

SMILES: Oc1ccc2c3c1O[C@H]1c4ncncc4C[C@@]4(O)[C@@H](C2)N(CC2CC2)CC[C@]314
- Selectivity ratio [1]: 1.2
- IC50 ratio [3]: 14.4
- Ke [4]: 75 nM
- IC50 ratio [5]: 7.52
- Ke [6]: 150 nM
- Selectivity ratio [7]: 2
- pKi [8]: 8.20
- pKi [9]: 8.38
- Selectivity ratio [10]: 1.8
- pKi [11]: 8.46

SMILES: Cc1nc(-c2ccccc2)c2c(n1)C1Oc3c(O)ccc4c3[C@@]13CCN(CC1CC1)[C@H](C4)[C@]3(O)C2 (some centres undefined)
- Selectivity ratio [1]: 0.8
- pKi [8]: 6.25
- pKi [9]: 6.60
- Selectivity ratio [10]: 1.7
- pKi [11]: 6.49

SMILES: Oc1ccc2c3c1O[C@H]1c4nc(-c5ccccc5)cc(-c5ccccc5)c4C[C@@]4(O)[C@@H](C2)N(CC2CC2)CC[C@]314
- Selectivity ratio [1]: 7.6
- IC50 ratio [3]: 21.2
- Ke [4]: 49 nM
- pKi [8]: 5.67
- pKi [9]: 6.19
- Selectivity ratio [10]: 25
- pKi [11]: 7.07

SMILES: Oc1ccc2c3c1O[C@H]1c4nc(-c5ccccc5)nc(-c5ccccc5)c4C[C@@]4(O)[C@@H](C2)N(CC2CC2)CC[C@]314
- Selectivity ratio [1]: 3.4
- IC50 ratio [3]: 7.63
- Ke [4]: 150 nM
- IC50 ratio [5]: 2.8
- Ke [6]: 560 nM
- Selectivity ratio [7]: 3.7
- pKi [8]: 5.60
- pKi [9]: 5.93
- Selectivity ratio [10]: 7.4
- pKi [11]: 6.46

SMILES: Oc1ccc2c3c1O[C@H]1c4ncc(-c5ccc(Cl)cc5)cc4C[C@@]4(O)[C@@H](C2)N(CC2CC2)CC[C@]314
- pIC50 [2]: 6.79
- Percent inhibition of contraction at 1 uM [12]: 21%

SMILES: Oc1ccc2c3c1OC1c4nccc(-c5ccccc5)c4C[C@@]4(O)[C@@H](C2)N(CC2CC2)CC[C@]314 (some centres undefined)
- Selectivity ratio [1]: 2.6
- Percent inhibition of contraction at 1 uM [2]: 14.8%
- Percent inhibition of contraction at 1 uM [12]: 31%
- IC50 ratio [3]: 20.5
- Ke [4]: 51 nM
- IC50 ratio [5]: 6.21
- Ke [6]: 190 nM
- Selectivity ratio [7]: 3.7
- pKi [8]: 6.58
- pKi [9]: 6.72
- Selectivity ratio [10]: 3.6
- pKi [11]: 7.14

SMILES: Oc1ccc2c3c1O[C@H]1c4nc(-c5ccccc5)ccc4C[C@@]4(O)[C@@H](C2)N(CC2CC2)CC[C@]314
- Selectivity ratio [1]: 6.3
- IC50 ratio [3]: 41.1
- Ke [4]: 25 nM
- IC50 ratio [5]: 12.4
- Ke [6]: 88 nM
- Selectivity ratio [7]: 3.5
- pKi [8]: 7.74
- pKi [9]: 7.96
- Selectivity ratio [10]: 10
- pKi [11]: 8.75

SMILES: Oc1ccc2c3c1O[C@H]1c4nc5ccccc5c(-c5ccccc5)c4C[C@@]4(O)[C@@H](C2)N(CC2CC2)CC[C@]314
- Selectivity ratio [1]: 4.2
- pKi [8]: 6.57
- pKi [9]: 6.51
- Selectivity ratio [10]: 3.7
- pKi [11]: 7.14

SMILES: Cc1cc(-c2ccccc2)c2c(n1)C1Oc3c(O)ccc4c3[C@@]13CCN(CC1CC1)[C@H](C4)[C@]3(O)C2 (some centres undefined)
- Selectivity ratio [1]: 1.2
- pIC50 [2]: 8.27
- pIC50 [12]: 8.92
- pKi [8]: 6.17
- pKi [9]: 6.81
- Selectivity ratio [10]: 5.4
- pKi [11]: 6.90

SMILES: Oc1ccc2c3c1O[C@H]1c4nc(Cc5ccccc5)nc(-c5ccccc5)c4C[C@@]4(O)[C@@H](C2)N(CC2CC2)CC[C@]314
- Selectivity ratio [1]: 2.3
- IC50 [2]: 14%
- IC50 [12]: 11.7%
- IC50 ratio [3]: 4.8
- Ke [4]: 260 nM
- IC50 ratio [5]: 23.8
- Ke [6]: 44 nM
- Selectivity ratio [7]: 0.17
- pKi [8]: 5.90
- pKi [9]: 6.63
- Selectivity ratio [10]: 13
- pKi [11]: 7.00
